Laboratory results from ChEMBL document CHEMBL3425495, “Perturbation of the c-Myc-Max protein-protein interaction via synthetic α-helix mimetics” (J Med Chem, 2015).
pIC50, pKd: −log10 of the molar value. Blank lines part the entries; values can stand above or below the molecule they belong to. Active and inactive are the calls of the source. The calls are words filed in the database; no cut-off is given here.

What was measured:
[1] = Cell cycle arrest in human HL60 cells assessed as accumulation at S phase at 15 uM after 24 hrs by propidium iodide staining-based flow cytometric analysis (reference value: 58.4%); format: functional; details: HL-60
[2] = target: Protein max (Homo sapiens) (UniProt P61244); experiment: Binding affinity to human recombinant 15N labeled Max(S) homodimer assessed as chemical shift up to 100 uM by NMR spectroscopy
c-Myc/Max [3] = target: T1, c-Myc/Max (Homo sapiens, UniProt P01106+P61244); experiment: Disruption of human recombinant c-Myc-Max(S)/DNA (unknown origin) binding assessed as complex level at 100 uM by electrophoretic mobility shift assay relative to control; format: protein-complex assay
Summary of the method: (§1)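 Recombinant c-Myc 353–437 bHLH-ZIP with full-length Max(S), or Max(L) alone, from E. coli (His₆ removed by TEV), each 30 nM, with 30 nM HEX-labelled double-stranded oligonucleotide bearing a c-Myc site; buffer 1× PBS pH 7.3, 1 mM EDTA, 0.1% NP40, 5% glycerol, 1 mM DTT, 400 µg/mL BSA; complex level relative to DMSO control; three independent EMSAs.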

[4] = Cell cycle arrest in human HL60 cells assessed as accumulation at G2/M phase at 15 uM after 24 hrs by propidium iodide staining-based flow cytometric analysis (reference value: 10.3%); format: functional; details: HL-60
HeLa = experiment: Antiproliferative activity against human HeLa cells after 3 days by MTT assay; format: functional, cell-based; details: 72 h
Summary of the method: (§2)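 Cells at >90% viability seeded at 2×10³ cells/well in fresh growth medium with 10-point serial dilutions of compound; 3-day incubation; viability by MTT, relative to untreated cells; each point in at least triplicate; IC50 from dose–response. HO15.19-wt-Myc are myc−/− rat fibroblasts with c-Myc restored by stable retroviral transduction.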

[5] = Cell cycle arrest in human HL60 cells assessed as accumulation at G0/G1 phase at 15 uM after 24 hrs by propidium iodide staining-based flow cytometric analysis (reference value: 31.2%); format: functional; details: HL-60
[6] = Antiproliferative activity against human H460 cells after 3 days by MTT assay; format: functional, cell-based; details: NCI-H460, 72 h; summary of the method: as §2
[7] = target: Nuclear factor NF-kappa-B complex (Homo sapiens) (UniProt Q00653+P19838+Q04206); experiment: Inhibition of NFkappaB binding site (unknown origin) expressed in human HeLa cells assessed as inhibition of luciferase after 6 hrs; format: cell-based
Summary of the method: (§3)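 HeLa cells stably carrying a labile luciferase under a minimal promoter with triplicated c-Myc or NF-κB sites, methotrexate-amplified; 10⁶ cells seeded, next day compound for 6 h; lysates assayed in triplicate, normalised to protein, background (mutant-site line) subtracted, expressed relative to untreated cells (100%); mean ± 1 standard error.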

[8] = Cell cycle arrest in human HL60 cells assessed as accumulation at S phase at 10 uM after 24 hrs by propidium iodide staining-based flow cytometric analysis (reference value: 58.4%); format: functional; details: HL-60
[9] = Antiproliferative activity against human KJON cells after 3 days by MTT assay; format: functional, cell-based; details: 72 h; summary of the method: as §2
[10] = Antiproliferative activity against rat HO15.19-wt-Myc cells after 3 days by MTT assay; format: functional, cell-based; details: HO15.19, 72 h; summary of the method: as §2
[11] = Antiproliferative activity against human JJN-3 cells after 3 days by MTT assay; format: functional, cell-based; details: JJN-3, 72 h; summary of the method: as §2
HEK293 = experiment: Antiproliferative activity against human HEK293 cells after 3 days by MTT assay; format: functional, cell-based; details: HEK293, 72 h; summary of the method: as §2
[12] = Cell cycle arrest in human HL60 cells assessed as accumulation at G2/M phase at 10 uM after 24 hrs by propidium iodide staining-based flow cytometric analysis (reference value: 10.3%); format: functional; details: HL-60
[13] = Cell cycle arrest in human HL60 cells assessed as accumulation at G0/G1 phase at 10 uM after 24 hrs by propidium iodide staining-based flow cytometric analysis (reference value: 31.2%); format: functional; details: HL-60
c-Myc/Max [14] = target: T1, c-Myc/Max; experiment: Induction of dissociation of […]-Max in human HL60 cells at 10 to 30 uM after 6 hrs by Co-immunoprecipitation (Co-IP) assay; format: cell-based; details: HL-60
Summary of the method: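 About 5×10⁶ HL60 cells exposed 6 h to compound or DMSO; lysed in IP buffer; 300 µg cleared lysate immunoprecipitated overnight at 4 °C with anti-Max (1:200) and protein G-Sepharose; 10% SDS-PAGE, immunoblot with anti-c-Myc 9E10 (1:1000); input lysate kept for comparison.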

c-Myc/Max [15] = target: T1, c-Myc/Max; experiment: Inhibition of human recombinant His-tagged c-Myc-Max(S) heterodimer binding to DNA at 3.1 to 50 uM after 30 mins by SPR analysis in presence of biotinylated E-box-containing oligonucleotides; format: protein-complex assay
[16] = Antiproliferative activity against human ANBL-6 cells after 3 days by MTT assay; format: functional, cell-based; details: ANBL-6, 72 h; summary of the method: as §2
c-Myc/Max [17] = target: T1, c-Myc/Max; experiment: Inhibition of heterodimerization of human recombinant His-tagged c-Myc-Max(S) compound treated for 20 mins with c-Myc and followed by added Max(S) at 3.1 to 50 uM after 30 mins by SPR analysis in presence of biotinylated E-box-containing oligonucleotides; format: protein-complex assay
c-Myc/Max [18] = target: T1, c-Myc/Max; experiment: Binding affinity to human recombinant 15N labeled c-Myc-Max(S) heterodimer assessed as chemical shift up to 100 uM by NMR spectroscopy; format: protein-complex assay
[19] = Antiproliferative activity against human INA-6 cells after 3 days by MTT assay; format: functional, cell-based; details: INA-6, 72 h; summary of the method: as §2
[20] = target: Myc proto-oncogene protein (Homo sapiens) (UniProt P01106); experiment: Inhibition of wild type c-Myc binding site (unknown origin) expressed in human HeLa cells assessed as inhibition of luciferase after 6 hrs; format: cell-based; summary of the method: as §3
[21] = Antiproliferative activity against human IH-1 cells after 3 days by MTT assay; format: functional, cell-based; details: IH-1, 72 h; summary of the method: as §2
c-Myc/Max [22] = target: T1, c-Myc/Max; experiment: Disruption of human recombinant c-Myc-Max/DNA (unknown origin) binding assessed as complex level by electrophoretic mobility shift assay relative to control; format: protein-complex assay; summary of the method: as §1
[23] = Antiproliferative activity against human U266 cells after 3 days by MTT assay; format: functional, cell-based; details: U-266, 72 h; summary of the method: as §2
Daudi = experiment: Antiproliferative activity against c-Myc-overexpressing human Daudi cells after 3 days by MTT assay; format: functional, cell-based; details: 72 h; summary of the method: as §2
NCI-H460 = experiment: Induction of neutral lipid accumulation in human H460 cells assessed as ratio of mean florescent intensity of compound treated to control cells at 40 uM after 48 hrs by flow cytometry; format: functional
Summary of the method: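 Sub-confluent H460 cells given compound 48 h; trypsinised, washed, stained 30 min at ambient temperature with BODIPY […]/503 (stock 50 µg/ml, 0.9 ml added to 0.1 ml cells); flow cytometry of ≥10⁴ events; mean fluorescence of treated over untreated cells; biological triplicates, ± one standard error.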

c-Myc/Max [24] = target: T1, c-Myc/Max; details: 6.3 to 50 uM
c-Myc/Max [25] = target: T1, c-Myc/Max; details: 6.3 to 50 uM; remark: listed apart in the source

T1 sequence (P01106 whole entry): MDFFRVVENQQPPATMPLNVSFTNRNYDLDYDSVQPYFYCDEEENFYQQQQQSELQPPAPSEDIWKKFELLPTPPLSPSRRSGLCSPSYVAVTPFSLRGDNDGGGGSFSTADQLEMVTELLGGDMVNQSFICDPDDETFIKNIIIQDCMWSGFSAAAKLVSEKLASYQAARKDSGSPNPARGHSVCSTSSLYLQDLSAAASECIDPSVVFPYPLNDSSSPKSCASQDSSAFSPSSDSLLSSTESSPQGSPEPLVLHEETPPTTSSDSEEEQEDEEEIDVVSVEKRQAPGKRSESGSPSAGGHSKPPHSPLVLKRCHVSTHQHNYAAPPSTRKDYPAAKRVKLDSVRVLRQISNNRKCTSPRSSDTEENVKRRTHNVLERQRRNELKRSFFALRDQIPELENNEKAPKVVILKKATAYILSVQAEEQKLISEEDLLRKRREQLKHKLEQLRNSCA
T1 sequence (P61244 whole entry): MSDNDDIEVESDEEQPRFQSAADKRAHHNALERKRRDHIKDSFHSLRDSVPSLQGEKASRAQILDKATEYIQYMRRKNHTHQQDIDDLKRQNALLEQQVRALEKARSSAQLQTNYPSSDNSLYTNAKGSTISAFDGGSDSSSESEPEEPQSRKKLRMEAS
Sequence of Myc proto-oncogene protein (Homo sapiens) (P01106 whole entry): as the sequence (P01106 whole entry) above
Sequence of Protein max (Homo sapiens) (P61244 whole entry): as the sequence (P61244 whole entry) above
Sequence of Nuclear factor NF-kappa-B complex (Homo sapiens) (P19838 whole entry, looked up): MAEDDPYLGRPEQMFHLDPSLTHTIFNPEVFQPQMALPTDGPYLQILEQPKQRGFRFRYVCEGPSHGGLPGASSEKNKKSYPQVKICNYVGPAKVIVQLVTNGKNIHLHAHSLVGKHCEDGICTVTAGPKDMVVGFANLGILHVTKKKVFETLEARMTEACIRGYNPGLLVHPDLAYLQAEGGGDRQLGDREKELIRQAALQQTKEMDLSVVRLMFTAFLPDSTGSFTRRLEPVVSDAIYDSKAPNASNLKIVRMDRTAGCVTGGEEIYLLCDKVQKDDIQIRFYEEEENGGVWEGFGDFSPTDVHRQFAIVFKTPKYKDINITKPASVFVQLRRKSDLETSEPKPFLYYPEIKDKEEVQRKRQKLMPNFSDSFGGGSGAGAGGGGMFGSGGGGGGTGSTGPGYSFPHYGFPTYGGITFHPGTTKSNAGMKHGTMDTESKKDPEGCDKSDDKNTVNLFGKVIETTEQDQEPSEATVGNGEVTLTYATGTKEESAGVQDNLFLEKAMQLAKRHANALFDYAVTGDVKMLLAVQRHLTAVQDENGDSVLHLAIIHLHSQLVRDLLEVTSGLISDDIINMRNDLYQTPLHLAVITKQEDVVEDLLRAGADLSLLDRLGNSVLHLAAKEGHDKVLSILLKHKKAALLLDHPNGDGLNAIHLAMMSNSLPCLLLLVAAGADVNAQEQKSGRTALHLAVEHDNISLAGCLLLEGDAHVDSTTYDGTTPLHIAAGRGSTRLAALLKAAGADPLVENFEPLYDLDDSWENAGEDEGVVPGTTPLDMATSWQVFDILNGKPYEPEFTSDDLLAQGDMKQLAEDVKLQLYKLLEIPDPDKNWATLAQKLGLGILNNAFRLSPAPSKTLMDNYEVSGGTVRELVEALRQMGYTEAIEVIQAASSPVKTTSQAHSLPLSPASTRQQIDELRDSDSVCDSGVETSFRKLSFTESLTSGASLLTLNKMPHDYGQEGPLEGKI
Sequence of Nuclear factor NF-kappa-B complex (Homo sapiens) (Q00653 whole entry, looked up): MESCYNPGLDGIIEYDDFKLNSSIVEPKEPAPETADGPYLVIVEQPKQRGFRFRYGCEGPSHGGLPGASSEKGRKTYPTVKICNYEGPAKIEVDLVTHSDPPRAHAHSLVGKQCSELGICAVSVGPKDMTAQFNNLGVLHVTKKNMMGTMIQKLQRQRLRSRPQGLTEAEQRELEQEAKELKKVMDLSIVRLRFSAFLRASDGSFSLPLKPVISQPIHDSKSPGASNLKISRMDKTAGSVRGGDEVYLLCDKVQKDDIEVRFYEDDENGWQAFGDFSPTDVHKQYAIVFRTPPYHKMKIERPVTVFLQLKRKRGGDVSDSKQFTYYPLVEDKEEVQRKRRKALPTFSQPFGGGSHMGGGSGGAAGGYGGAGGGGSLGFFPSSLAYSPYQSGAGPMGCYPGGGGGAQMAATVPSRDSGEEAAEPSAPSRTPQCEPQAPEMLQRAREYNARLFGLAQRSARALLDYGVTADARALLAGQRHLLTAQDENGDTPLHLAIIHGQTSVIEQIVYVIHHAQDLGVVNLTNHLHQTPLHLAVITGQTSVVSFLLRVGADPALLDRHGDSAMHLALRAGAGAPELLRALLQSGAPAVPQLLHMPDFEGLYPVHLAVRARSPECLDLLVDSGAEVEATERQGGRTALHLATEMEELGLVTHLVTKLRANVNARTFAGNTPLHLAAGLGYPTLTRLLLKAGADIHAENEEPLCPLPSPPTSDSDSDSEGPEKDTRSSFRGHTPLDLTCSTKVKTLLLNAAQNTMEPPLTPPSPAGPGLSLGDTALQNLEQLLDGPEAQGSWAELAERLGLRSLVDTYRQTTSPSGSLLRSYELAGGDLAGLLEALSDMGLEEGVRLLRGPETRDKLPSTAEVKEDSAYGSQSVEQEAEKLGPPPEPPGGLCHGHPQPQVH
Sequence of Nuclear factor NF-kappa-B complex (Homo sapiens) (Q04206 whole entry, looked up): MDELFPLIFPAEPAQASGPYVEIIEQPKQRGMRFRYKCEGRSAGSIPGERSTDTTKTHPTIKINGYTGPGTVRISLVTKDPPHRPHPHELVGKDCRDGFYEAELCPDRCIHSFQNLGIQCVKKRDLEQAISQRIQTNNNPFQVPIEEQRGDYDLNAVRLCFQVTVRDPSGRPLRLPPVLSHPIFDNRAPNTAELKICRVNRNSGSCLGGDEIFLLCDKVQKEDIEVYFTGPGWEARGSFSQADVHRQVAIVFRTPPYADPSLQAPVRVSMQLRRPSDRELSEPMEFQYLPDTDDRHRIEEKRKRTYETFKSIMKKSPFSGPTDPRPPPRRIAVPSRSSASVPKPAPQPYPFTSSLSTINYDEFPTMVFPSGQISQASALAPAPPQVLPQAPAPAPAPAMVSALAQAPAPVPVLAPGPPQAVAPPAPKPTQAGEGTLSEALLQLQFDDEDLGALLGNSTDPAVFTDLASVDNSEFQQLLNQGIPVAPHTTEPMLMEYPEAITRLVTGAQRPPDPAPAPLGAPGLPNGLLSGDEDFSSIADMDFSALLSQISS

- Activity [2]: inactive
- Activity (c-Myc/Max [3]): 0%
- pIC50 (HeLa): 4.97
- inhibition [7]: inactive
- Activity (c-Myc/Max [14]): inactive
- inhibition (c-Myc/Max [15]): Active
- inhibition (c-Myc/Max [17]): Active
- pKd (c-Myc/Max [18]): 4.89
- inhibition [20]: Dose-dependent effect
- pIC50 (c-Myc/Max [22]): 4.94
- pIC50 (Daudi): 5.02
Compound: CC(C)COc1cc(C(=O)O)ccc1NC(=O)c1ccc([N+](=O)[O-])c(OCc2cccc3ccccc23)c1
- Activity [1]: 23.3%
- Activity [4]: 5.64%
- Activity [5]: 71%
- pIC50 [6]: 4.80
- Activity [8]: 47.9%
- pIC50 [9]: 4.64
- pIC50 [10]: 4.85
- pIC50 [11]: 4.80
- pIC50 (HEK293): 4.98
- Activity [12]: 0.77%
- Activity [13]: 51.4%
- pIC50 [16]: 4.45
- pIC50 [19]: 4.74
- pIC50 [21]: 4.69
- pIC50 [23]: 4.34

- inhibition (c-Myc/Max [24]): Active
- inhibition (c-Myc/Max [25]): Active
Compound: O=[N+]([O-])c1ccc(Nc2ccccc2-c2ccccc2)c2nonc12
- Ratio (NCI-H460): 1.4
